Activity calls are given as the source filed them. No cut-off for these calls is given here.
What was measured:
LNCaP [1] = experiment: Induction of cell differentiation in human LNCaP cells after 6 days; type: functional, cell-based
Outline: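 LNCaP cells given 1 µM compound, alone or with 1 µM ATRA, for 6 days. Lysates (50 µg) run on 10% SDS-PAGE and Western blotted with anti-cytokeratin 8/18, β-actin as control. ECL detection; band intensity by densitometry taken as the differentiation marker.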

[2] = Inhibition of ATRA hydroxylase in Syrian golden hamster liver microsome assessed ATRA metabolism using [11.12-3H]-ATRA; type: microsomes, Mesocricetus auratus
Outline: (§1)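 Microsomes from male Syrian golden hamster liver, or from T47D cells pretreated with 1 µM ATRA. Incubation in 0.1 M phosphate buffer pH 7.4 with NADPH, MgCl2 and BSA, inhibitor in DMSO; 3 min preincubation at 37 °C, then [11,12-3H]-ATRA for 30 min at 37 °C under oxygen. Ethyl acetate extraction, reverse-phase HPLC with radiometric detection; percent polar metabolites; IC50 from dose-response curves.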

Cytochrome P450 26A1 [3] = biological target: T1, Cytochrome P450 26A1 (Homo sapiens, UniProt O43174); experiment: Inhibition of ATRA-induced CYP26 in human MCF7 cells assessed ATRA as metabolism using [11.12-3H]-ATRA; type: functional, cell-based
T1 sequence (O43174 whole entry): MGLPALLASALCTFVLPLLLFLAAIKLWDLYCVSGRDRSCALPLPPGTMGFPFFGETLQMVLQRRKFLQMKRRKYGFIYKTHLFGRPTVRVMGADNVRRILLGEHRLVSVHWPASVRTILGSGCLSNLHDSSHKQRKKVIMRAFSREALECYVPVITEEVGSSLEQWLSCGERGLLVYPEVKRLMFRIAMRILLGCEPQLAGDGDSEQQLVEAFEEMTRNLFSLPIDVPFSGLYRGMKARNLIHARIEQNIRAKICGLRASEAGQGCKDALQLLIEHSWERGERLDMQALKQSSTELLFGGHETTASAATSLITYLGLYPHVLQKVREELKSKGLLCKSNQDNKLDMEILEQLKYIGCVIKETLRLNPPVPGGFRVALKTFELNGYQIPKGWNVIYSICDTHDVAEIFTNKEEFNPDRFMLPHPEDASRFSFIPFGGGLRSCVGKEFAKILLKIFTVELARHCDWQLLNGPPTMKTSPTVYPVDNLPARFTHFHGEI
Outline: (§2)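 MCF-7 or T47D cells (1 × 10^6 per well) induced with 1 µM ATRA for 12-15 h, washed, then given inhibitor (0.0001-10 µM, ethanol stock) plus 0.001 µM [11,12-3H]-ATRA for 5 h. Media and cells extracted with ethyl acetate; metabolites measured by reverse-phase HPLC with radiometric detection; IC50 from dose-response curves.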

Cytochrome P450 26A1 [4] = biological target: T1, Cytochrome P450 26A1; experiment: Inhibition of ATRA-induced CYP26 in human T47D cells assessed as ATRA metabolism using [11.12-3H]-ATRA; type: functional, cell-based; outline: as §2
Cytochrome P450 26A1 [5] = biological target: T1, Cytochrome P450 26A1; experiment: Inhibition of ATRA-induced CYP26 in human T47D cell microsome assessed as ATRA metabolism using [11.12-3H]-ATRA; type: functional, microsomes; outline: as §1
MCF7 [6] = experiment: Growth inhibition of human MCF7 cells after 6 days by MTT assay; type: functional, cell-based; conditions: MCF7, 144 h
Outline: (§3)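 MCF-7 (IMEM, 5% FBS) or T47D (RPMI 1640, 10% FBS) cells, 1 × 10^4 per well, adhered ~18 h, then exposed to 0.0001-10 µM drug (ethanol) for 6 days with media and drug renewed on day 4. MTT for 2 h, formazan dissolved in DMSO, A540. Triplicate wells, 2-3 experiments; IC50 by nonlinear regression.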

T47D [7] = experiment: Growth inhibition of human T47D cells after 6 days by MTT assay; type: functional, cell-based; conditions: 144 h; outline: as §3
MDA-MB-231 [8] = experiment: Growth inhibition of human MDA-MB-231 cells up to 10 uM after 6 days by MTT assay; type: functional, cell-based
LNCaP [9] = experiment: Growth inhibition of human LNCaP cells after 6 days by MTT assay; type: functional, cell-based; conditions: 144 h
Outline: (§4)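 LNCaP cells (1 × 10^4) on poly-L-lysine-coated wells, attached 36 h; PC-3 cells (1 × 10^4), uncoated, attached 24 h; both in RPMI 1640. Treated with a concentration range of drug for 6 days, medium changed every 3 days. MTT read-out at 540 nm; IC50 by nonlinear regression from at least two experiments.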

PC-3 = experiment: Growth inhibition of human PC3 cells after 6 days by MTT assay; type: functional, cell-based; conditions: PC-3, 144 h; outline: as §4
MCF7 [10] = experiment: Induction of apoptosis in human MCF7 cells at 1 uM for 6 days by TUNEL assay; type: functional, cell-based
Outline: (§5)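 MCF-7 or T47D cells exposed to 1 µM compound for 6 days, then trypsinized, fixed in 1% paraformaldehyde and stored in 70% ethanol at -20 °C overnight. TdT/BrdUTP labeling (APO-BRDU TUNEL), fluorescein anti-BrdU plus PI/RNase stain; apoptotic cells counted by flow cytometry.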

T47D [11] = experiment: Induction of apoptosis in human T47D cells at 1 uM for 6 days by TUNEL assay; type: functional, cell-based; outline: as §5
[12] = biological target: T2, Retinoic acid receptor alpha (Homo sapiens, UniProt P10276); experiment: Displacement of [11,12-3H]ARTA from RARalpha
T2 sequence (P10276 whole entry): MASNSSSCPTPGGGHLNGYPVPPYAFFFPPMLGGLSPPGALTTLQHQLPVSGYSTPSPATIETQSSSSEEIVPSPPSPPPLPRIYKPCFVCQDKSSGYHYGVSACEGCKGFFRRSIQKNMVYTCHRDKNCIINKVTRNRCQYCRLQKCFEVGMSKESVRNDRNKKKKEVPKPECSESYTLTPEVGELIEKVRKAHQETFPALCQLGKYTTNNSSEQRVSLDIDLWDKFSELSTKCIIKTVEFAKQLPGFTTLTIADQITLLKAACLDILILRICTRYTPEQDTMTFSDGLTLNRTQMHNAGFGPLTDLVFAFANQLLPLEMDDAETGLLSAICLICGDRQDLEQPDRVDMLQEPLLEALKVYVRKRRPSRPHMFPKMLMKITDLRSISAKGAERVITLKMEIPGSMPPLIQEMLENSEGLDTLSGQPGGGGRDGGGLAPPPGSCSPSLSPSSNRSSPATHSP
Outline: (§6)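 Recombinant S-Tag RARα, RARβ or RARγ fusion protein extracts (10-30 µg/mL total protein) in HEPES pH 7.9 binding buffer. Incubated with 1 nM [3H]all-trans-RA and 0-500 nM test compound for 3 h at 27 °C.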

[13] = biological target: T3, Retinoic acid receptor beta (Homo sapiens, UniProt P10826); experiment: Displacement of [11,12-3H]ARTA from RARbeta; outline: as §6
T3 sequence (P10826 whole entry): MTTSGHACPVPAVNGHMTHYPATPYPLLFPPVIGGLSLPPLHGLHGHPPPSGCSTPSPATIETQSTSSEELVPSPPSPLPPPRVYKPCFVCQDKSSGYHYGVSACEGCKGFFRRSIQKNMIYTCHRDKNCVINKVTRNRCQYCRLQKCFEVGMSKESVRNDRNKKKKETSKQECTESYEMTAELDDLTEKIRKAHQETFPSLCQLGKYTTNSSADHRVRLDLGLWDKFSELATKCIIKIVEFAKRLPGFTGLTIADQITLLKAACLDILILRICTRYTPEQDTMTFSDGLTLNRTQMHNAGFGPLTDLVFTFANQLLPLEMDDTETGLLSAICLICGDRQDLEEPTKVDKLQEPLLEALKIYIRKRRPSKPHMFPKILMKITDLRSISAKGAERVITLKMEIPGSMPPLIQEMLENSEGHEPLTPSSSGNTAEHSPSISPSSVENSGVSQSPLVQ

[14] = Displacement of [11,12-3H]ARTA from RARgamma; design: species or system Homo sapiens
Outline: as §6, with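 “°C. Nonspecific binding measured with a 200-fold excess of unlabeled RA; IC50 from dose-response curves, at least two experiments.” for “°C.”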

MCF7 [15] = experiment: Reduction of tumor growth in MCF7 cells xenografted ovariectomized mouse at 0.033 mmol/kg, sc for 6 weeks relative to control; type: functional, Homo sapiens; design: scale not given: the % may be the effect or the level left
Outline: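 Female ovariectomized nude mice received estrogen pellets. MCF-7 cells (2 × 10^6 in Matrigel) were injected sc into both flanks and grown 4-5 weeks to 200-300 mm3. Groups of n = 5 were dosed sc once daily, 6 days/week for 6 weeks, vehicle 0.3% HPC, 200 µL. Tumors were measured weekly by caliper, volume = (4/3)πr1²r2, and change was compared with vehicle controls.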

MDA-MB-231 [16] = experiment: Growth inhibition of human MDA-MB-231 cells after 6 days by MTT assay; type: functional, cell-based; conditions: MDA-MB-231, 144 h

IC50 [2] | Ki [2] | IC50 (Cytochrome P450 26A1 [3]) | IC50 (Cytochrome P450 26A1 [4]) | IC50 (Cytochrome P450 26A1 [5]) | IC50 [12] | IC50 [13] | IC50 [14] | Compound | also measured
0.05 nM | 62 nM | 24.7 nM | 10 nM | 5.2 nM | – | – | – | CC1=C(/C=C/C(C)=C/C=C/C(C)=C/C(=O)n2ccnc2)C(C)(C)CCC1n1ccnc1 (racemic) | Activity (LNCaP [1]): Active; IC50 (MCF7 [6]): 130 nM; IC50 (T47D [7]): 9 nM; Activity (MDA-MB-231 [8]): inactive; IC50 (LNCaP [9]): 10000 nM; IC50 (PC-3): 5800 nM; Activity (MCF7 [10]): Active; Activity (T47D [11]): Active
23 nM | – | – | – | – | – | – | – | COC(=O)/C=C(C)/C=C/C=C(C)/C=C/C1=C(C)C(=N/O)/CCC1(C)C | –
– | – | – | – | 680 nM | – | – | – | COC(=O)/C=C(C)/C=C/C=C(C)/C=C/C1=C(C)[C@H](n2ccnc2)CCC1(C)C (stereo in doubt; (-)-5) | IC50 (Cytochrome P450 26A1 [4]; t47d): 6000 nM
2.33 nM | 0.22 nM | 10.9 nM | 6.3 nM | 2.4 nM | 20 nM | 175 nM | 45 nM | CC1=C(/C=C/C(C)=C/C=C/C(C)=C/C(=O)O)C(C)(C)CCC1n1ccnc1 (racemic) | Activity (LNCaP [1]): Active; IC50 (MCF7 [6]): 490 nM; IC50 (T47D [7]): 3 nM; Activity (MDA-MB-231 [8]): inactive; IC50 (LNCaP [9]): 10000 nM; IC50 (PC-3): 7700 nM; Activity (MCF7 [10]): Active; Activity (T47D [11]): Active; Activity (MCF7 [15]): 85.2%
119 nM | 4.12 nM | – | – | – | 100 nM | 175 nM | 65 nM | CC1=C(/C=C/C(C)=C/C=C/C(C)=C\C(=O)O)C(C)(C)CCC1n1ccnc1 (racemic) | –
76.7 nM | 0.78 nM | – | – | – | – | – | – | CC1=C(/C=C/C(C)=C/C=C/C(C)=C\C(=O)Nc2ccc(O)cc2)C(C)(C)CCC1n1ccnc1 (racemic) | –
0.009 nM | 46 nM | 200 nM | 215 nM | 40 nM | – | – | – | COC(=O)/C=C(C)/C=C/C=C(C)/C=C/C1=C(C)C(n2ccnc2)CCC1(C)C (racemic) | IC50 (MDA-MB-231 [16]): 7500 nM
2 nM | – | – | – | – | – | – | – | COC(=O)/C=C(C)/C=C/C=C(C)/C=C/C1=C(C)C(n2cncn2)CCC1(C)C (racemic) | –
51.7 nM | – | – | – | – | 20 nM | 90 nM | 80 nM | CC1=C(/C=C/C(C)=C/C=C/C(C)=C/C(=O)n2cncn2)C(C)(C)CCC1 | –

Compound | IC50 [2] | Ki [2] | IC50 (Cytochrome P450 26A1 [3]) | IC50 (Cytochrome P450 26A1 [4]) | IC50 (Cytochrome P450 26A1 [5]) | IC50 [12] | IC50 [13] | IC50 [14] | also measured
CC(=O)N1CCN(c2ccc(OCC3COC(Cn4ccnc4)(c4ccc(Cl)cc4Cl)O3)cc2)CC1 (configuration not stated) [KETOCONAZOLE] | 34000 nM | – | – | – | – | – | – | – | –
